Source: PubChem
A selection: hits, their analogues and other compounds. The true share with any hit is near 2.1%.
Apaf-1 inh: inhibitors of human Apaf-1 apoptosome, primary screen, biochemical, DEVD-Rh110 fluorescence, uHTS; Apoptotic protease-activating factor 1 (Homo sapiens), O14727; 0.71% of 330,000 active; inhibition, % at 20 µM; AID 489030, 2010; reconstituted apoptosome caspase-3 activity; active = inhibition of at least 40% at 20 µM
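Material: cell-free apoptosome with Apaf-1, procaspase-3 and caspase-9; Buffer or medium: Hepes pH 7.5 with detergent and BSA; Reagent: cytochrome c trigger plus (Z-DEVD)2-Rh110 caspase-3 substrate; Times: compound with Apaf-1, dATP, procaspase-3 30 min, then 50 min reaction, room temperature; Technique: Rh110 fluorescence intensity.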
PP1 counter: PP1-alpha phosphatase inhibitors, primary screen, counter-screen for PP5 inhibitor project, biochemical, fluorescence, OMFP substrate, single point; inhibition, % at 6.7 µM; AID 2235, 2010; Serine/threonine-protein phosphatase PP1-alpha catalytic subunit (Homo sapiens), P62136; purified PP1alpha; 0.9% of 320,000 active;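 active = inhibition above the mean inhibition of all tested compounds plus 3 SD, computed separately for each screening campaign, cut at about 15% in these data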
GSTO1 counter: inhibitors of recombinant GSTO1, primary screen, counter-screen for RBBP9 inhibitor project, biochemical, fluorescence polarization; Glutathione S-transferase omega-1 (Homo sapiens), P78417; activity-based probe fluorescence polarization; inhibition, % at 5.96 µM; 1.1% of 300,000 active;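 active = inhibition above the campaign mean inhibition plus 3 SD, cut at about 35% in these data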
Target sequence (P78417 whole entry, looked up): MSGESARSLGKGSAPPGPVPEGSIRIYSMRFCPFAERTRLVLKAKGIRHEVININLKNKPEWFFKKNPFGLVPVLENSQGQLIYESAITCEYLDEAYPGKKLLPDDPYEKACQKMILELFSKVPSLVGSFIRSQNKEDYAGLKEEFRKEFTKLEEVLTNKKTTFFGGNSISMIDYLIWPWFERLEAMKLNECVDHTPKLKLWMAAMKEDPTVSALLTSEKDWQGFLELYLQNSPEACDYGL
TDP2 inh: human TDP2 enzyme inhibitors, primary screen, biochemical, epi absorbance, recombinant enzyme. Tyrosyl-DNA phosphodiesterase 2 (Homo sapiens), O95551. T5PNP hydrolysis, p-nitrophenol absorbance 415 nm. inhibition, % at 12.8 µM. 0.34% of 370,000 active. AID 720702, 2013;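 active = inhibition above the mean of all tested compounds plus 3 SD, set per campaign, cut at about 25% in these data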
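Assay system: Recombinant human TDP2 | Quantity: 120 nM TDP2 per well | Incubation: 2 h at 37 °C | Signal: Epi absorbance | Evaluation: Percent inhibition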
PP5 inh: PP5 phosphatase inhibitors, primary screen, biochemical, fluorescence | Serine/threonine-protein phosphatase 5 (Homo sapiens), P53041 | purified PP5c, OMFP substrate fluorescence | inhibition, % at 6.7 µM | 0.18% of 320,000 active | AID 1987, 2009;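 active = inhibition above the campaign's mean inhibition across all tested compounds plus 3 SD, cut at about 9.5% in these data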
Target sequence (P53041 whole entry, looked up): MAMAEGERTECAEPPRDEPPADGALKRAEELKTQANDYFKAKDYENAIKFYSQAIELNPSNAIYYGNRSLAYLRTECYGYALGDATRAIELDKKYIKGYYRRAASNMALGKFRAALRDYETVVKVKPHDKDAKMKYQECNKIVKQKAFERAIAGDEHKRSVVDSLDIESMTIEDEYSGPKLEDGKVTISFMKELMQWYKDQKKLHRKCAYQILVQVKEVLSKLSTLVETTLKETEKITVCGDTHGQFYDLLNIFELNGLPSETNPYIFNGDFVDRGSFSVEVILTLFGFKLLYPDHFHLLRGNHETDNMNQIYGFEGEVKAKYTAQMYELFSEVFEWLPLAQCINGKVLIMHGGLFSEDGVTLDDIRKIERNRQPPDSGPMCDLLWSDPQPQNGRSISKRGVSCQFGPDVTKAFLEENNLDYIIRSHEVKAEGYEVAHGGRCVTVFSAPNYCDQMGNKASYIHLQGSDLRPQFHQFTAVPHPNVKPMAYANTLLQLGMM
PP5 inh confirm: PP5 phosphatase inhibitors, confirmation, biochemical, fluorescence, human. shares compounds with PP5 inh. Purified PP5, fluorogenic phosphatase substrate. inhibition, % at 6.7 µM. 22% of 460 active; in the data active = inhibition above about 9.5%
PP1 inh counter: PP1 phosphatase inhibitors, counter-screen for PP5 inhibitor project, biochemical, fluorescence, triplicate. shares compounds with PP5 inh. PP1 enzyme, fluorescent phosphatase substrate. inhibition, % at 6.7 µM. 4% of 460 active; in the data active = inhibition above about 16%
Each line names hits and unclear results; the compound was inactive in the other large screens (follow-up assays come after a bar, where shown).

Cc1ccc(N2CN=C(c3ccccc3)NC2=S)cc1	none
CC(C)(C)NC(=O)c1ccc(NC(=O)c2ccccc2-c2ccccc2C(=O)O)cc1	PP5 inh 10 | PP5 inh confirm inactive | PP1 inh counter inactive
COc1cccc(CN(C)CC(=O)NCc2ccc(F)cc2)c1OC	PP5 inh 12 | PP5 inh confirm inactive | PP1 inh counter inactive
CCC[C@H]1[C@@H](N)CC[C@@]23CCCN2C(=O)CCC[C@@H]13	none (no result: Apaf-1 inh, PP1 counter, GSTO1 counter, PP5 inh)
O=C(N/N=C/c1ccccc1OC(F)F)NC1CCCCC1	PP5 inh 11 | PP5 inh confirm inactive | PP1 inh counter inactive
C[C@@H]1OC(C2CCCCC2)N(C)[C@H]2C[C@H]3c4[nH]c5c(-c6ccc7c(c6)OCO7)cccc5c4CCN3C[C@@H]12 (some centres undefined)	none (no result: Apaf-1 inh, PP1 counter, GSTO1 counter, PP5 inh)
Cc1ccc(-n2c(Cc3cccs3)nnc2SCc2ccc([N+](=O)[O-])cc2)cc1	none (no result: Apaf-1 inh, PP1 counter, GSTO1 counter, PP5 inh)
COc1ccc(S[C@]2(C(=O)N3CCOCC3)CC(=O)N(C(=O)Nc3ccc(C)c(Cl)c3)[C@@H]2c2ccc(OC)cc2)cc1	none (no result: Apaf-1 inh, PP1 counter, GSTO1 counter, PP5 inh)
CC(=O)Nc1ccc(S(=O)(=O)N2CCN(c3nc(NC4CCCC4)c4ccccc4n3)CC2)cc1	PP5 inh 12 | PP5 inh confirm inactive | PP1 inh counter inactive
O=C(Nc1ccc(OC(F)(F)F)cc1)N1CCN(c2ccnc3cc(Cl)ccc23)CC1	PP5 inh 10.1 | PP5 inh confirm inactive | PP1 inh counter inactive
Fc1ccccc1OCCCCN1CCCCC1	PP5 inh 13 | PP5 inh confirm inactive | PP1 inh counter inactive
C=CCN=C1NC(c2cccc(C(F)(F)F)c2)C(C(=O)OC)=C(C)N1Cc1ccccc1C(F)(F)F (centres undefined)	none (no result: Apaf-1 inh, PP1 counter, GSTO1 counter, PP5 inh)
C=CCc1c(C)nc(SC)nc1Nc1ccc(C(=O)O)cc1	PP5 inh 11 | PP5 inh confirm inactive | PP1 inh counter inactive
CCOC(=O)c1cccc(NC(=O)CSc2nnc(COc3ccccc3)n2CC)c1	PP5 inh 12 | PP5 inh confirm inactive | PP1 inh counter inactive
CN(C(=O)c1cc(C(=O)N(C)c2ccccc2)cc([N+](=O)[O-])c1)c1ccccc1	none
Cc1csc(NC(=O)C2C3C=CC(O3)C2C(=O)O)n1 (centres undefined)	PP5 inh 16 | PP5 inh confirm 15 | PP1 inh counter inactive
COC(=O)C1=C(C)N(C)C(=NCC2CC2)NC1c1ccc(F)cc1 (centres undefined)	none (no result: Apaf-1 inh, PP1 counter, GSTO1 counter, PP5 inh)
CCc1nc2ccc(C(=O)NCCc3ccc(OC)c(OC)c3)cc2nc1CC	none
COc1ccc(S[C@]2(C(=O)N3CCN(c4ncccn4)CC3)CC(=O)N(c3ccc4ccccc4c3)[C@@H]2c2ccc(OC)cc2)cc1	none (no result: Apaf-1 inh, PP1 counter, GSTO1 counter, PP5 inh)
CCC(CC)C(=O)Nc1cccc(C(=O)Nc2ccc(OC)cc2[N+](=O)[O-])c1	PP5 inh 10.3 | PP5 inh confirm inactive | PP1 inh counter inactive
COc1cccc(NC(=O)C2CCCN2C(=O)NCc2ccccc2OC)c1 (centres undefined)	none (no result: Apaf-1 inh, PP1 counter, GSTO1 counter, PP5 inh)
Cc1onc(-c2ccccc2)c1C(=O)OCC(=O)Nc1ccc(OC(F)(F)F)cc1	PP5 inh 9.7 (no result: GSTO1 counter) | PP5 inh confirm inactive | PP1 inh counter inactive
CCOC(=O)c1c(-c2cccc3ccccc23)csc1NC(=O)C1C2CCC(O2)C1C(=O)O (centres undefined)	PP5 inh 10.8 | PP5 inh confirm inactive | PP1 inh counter inactive
Cc1cccc(OCC(=O)N/N=C/c2sc(=O)n(Cc3cccc(C(=O)O)c3)c2Cl)c1	PP5 inh 13 | PP5 inh confirm inactive | PP1 inh counter inactive
O=[N+]([O-])c1cc(C(F)(F)F)ccc1N1CCC(O)CC1	none
CC(C)Sc1nsc2nc(=O)c(/C=C3\C=Nc4ccccc43)c(N)n12	PP5 inh 14 | PP5 inh confirm inactive | PP1 inh counter inactive
Cc1ccc(C)c(NC(=O)CSc2nnc(-c3ccccc3C)o2)c1	none
CC(C)C[C@H](NC(=O)c1[nH]cnc1C(=O)N[C@@H](C)c1ccccc1)C(=O)OC(C)(C)C	PP5 inh 9.9 | PP5 inh confirm 9.7 | PP1 inh counter inactive
O=C(CSc1nnc(-c2ccccc2)n1Cc1ccco1)Nc1ccc(OCc2ccccc2)cc1	none (no result: Apaf-1 inh, PP1 counter, GSTO1 counter, PP5 inh)
CC(C)C[C@H](NC(=O)c1nc[nH]c1C(=O)N[C@@H](CCCCNC(=O)OC(C)(C)C)C(=O)OC(C)(C)C)C(=O)OCc1ccccc1	PP5 inh 11 | PP5 inh confirm inactive | PP1 inh counter inactive
Cc1cccc(C)c1OCc1cccc(C2Nc3ccccc3C(=O)N2Cc2ccco2)c1 (centres undefined)	none (no result: Apaf-1 inh, PP1 counter, GSTO1 counter, PP5 inh)
COC(=O)c1cc2c(c3c4ccccc4n(S(=O)(=O)c4ccc(C)cc4)c13)C(=O)N(Cc1ccccc1)C2	none (no result: Apaf-1 inh, PP1 counter, GSTO1 counter, PP5 inh)
Cc1ccc(C(=O)C2CCN(CC(=O)NCc3cccs3)CC2)cc1	none (no result: Apaf-1 inh, PP1 counter, GSTO1 counter, PP5 inh)
COc1ccc(C(=O)CC2(O)C(=O)N(CN3CCOCC3)c3ccc(Br)cc32)cc1 (centres undefined)	none (no result: Apaf-1 inh, PP1 counter, GSTO1 counter, PP5 inh)
CCOC(=O)/C=C/C(=O)Nc1ccc(S(=O)(=O)Nc2c(C)cc(C)cc2C)cc1	PP5 inh 9.6 | PP5 inh confirm inactive | PP1 inh counter inactive
Cn1c2cc(S(C)=O)sc2c2cnn(Cc3cccc(N)c3)c(=O)c21 (centres undefined)	none (no result: Apaf-1 inh, PP1 counter, GSTO1 counter, PP5 inh)
COc1ccccc1-c1noc(-c2ccccc2C(=O)Nc2cccnc2)n1	PP5 inh 10 | PP5 inh confirm inactive | PP1 inh counter inactive
Cn1cc(C(=O)c2ccc(Cl)cc2Cl)cc1C(=O)N/N=C(\N)COc1ccc(Cl)cc1Cl	none
Cc1cc(F)ccc1C(=O)N1CCC(Oc2cccnc2)CC1	none (no result: Apaf-1 inh, PP1 counter, GSTO1 counter, PP5 inh)
CCOc1cc(CNc2ncc(-c3ccc(OC)cc3)n2C)ccc1O	PP5 inh 10 | PP5 inh confirm inactive | PP1 inh counter inactive
CCC(CC)C(=O)Nc1cccc(C(=O)Nc2ccc(S(=O)(=O)Nc3ccc(C)cc3)cc2)c1	PP5 inh 10.4 | PP5 inh confirm inactive | PP1 inh counter inactive
O=C(COc1ccccc1)N/N=C/c1sc(=O)n(Cc2cccc(C(=O)O)c2)c1Cl	none
